# Only some compounds are listed: those with a hit (about 3.7% of all), similar ones and a draw of the others.
# KCNQ1 block – human KCNQ1 channel inhibition | CHO-K1 KCNQ1, FluxOR thallium flux fluorescence; hits give high values | B-score at 10 µM | P51787 | actives 1.3% (n = 310,000);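 active = compounds whose thallium flux B-score, printed positive for inhibition, exceeds three library SD while starting fluorescence stays within three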;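 also: channel opened by potassium depolarization with thallium stimulus after 20 min compound exposure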
# KCNK3 block – human KCNK3 channel inhibition, primary screen. O14649. CHO-KCNK3 thallium flux, FluxOR fluorescence; hits give low values. B-score at 10 µM. actives 0.84% (n = 340,000);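 active = B-score under library mean minus 4 SD, starting fluorescence ratio at most library mean plus 5 SD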;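 also: more negative B-score means stronger inhibition of thallium flux through KCNK3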
# KCNQ1 pot – potentiators or activators of human KCNQ1 potassium channel; P51787; CHO-K1 KCNQ1, thallium flux FluxOR fluorescence; hits give high values; B-score at 10 µM; actives 0.35% (n = 310,000); AID 2648;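 active = fluorescence ratio B-score, a plate-corrected score, at least three library SD, with initial intensity B-score within 5 SD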
#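 Assay system: CHO-K1 cells stably expressing KCNQ1; Medium: assay buffer with matched DMSO; Also added: K+/Tl+ depolarizing stimulus; Dosing: single dose; Timing: dye 90 min, compound 20 min, room temperature; Measured by: kinetic FluxOR thallium fluorescence, 10-s 1-Hz baseline, 110-s post-stimulus read; Read-out: peak-minus-minimum fluorescence over initial fluorescence, negative-control normalized, B-scored.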
# Kir21 block – inhibitors of mouse Kir2.1 inward-rectifier potassium channel; P35561; HEK293-Kir2.1, FluxOR thallium flux fluorescence; hits give low values; B-score at 10 µM; actives 0.85% (n = 310,000);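 active = fluorescence ratio B-score at or below minus 3 SD of library scores, with starting-brightness B-score within 2 SD, cut at about -4.2 in these data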;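 also: channel flux triggered by added potassium and thallium sulfate stimulus; B-score of peak minus minimum fluorescence over baseline after thallium stimulus; more negative B-score means stronger Kir2.1 block with less thallium influx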
# hERG rescue – shields human hERG channel from block by proarrhythmic agents. Q12809. CHO-hERG, FluxOR thallium flux, dofetilide IC70 present. activation (rescue from dofetilide block), less the hit threshold, % at 10 µM. actives 0.51% (n = 310,000). AID 1511;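 active = activation above the mean of controls blocked by dofetilide plus 5 SD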;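 also: thallium influx through hERG after potassium depolarization seen as dye fluorescence rise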
# KCNK9 block – blocks the human KCNK9 two-pore domain potassium channel | Q9NPC2 | HEK293 KCNK9, FluxOR thallium flux fluorescence; hits give low values | B-score at 10 µM | actives 1.2% (n = 310,000);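 active = ratio B-score over 3 SD below the library mean, with starting fluorescence within 5 SD of its mean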;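 also: negative B-score means less thallium flux so channel inhibition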
# KCNK3 confirm – human KCNK3 channel inhibition, confirmation assay. actives 99% (n = 2,400). ratio percent of control, % at 10 µM. shares compounds with KCNK3 block. CHO-KCNK3 thallium flux, FluxOR fluorescence; 0% buffer, 100% carvedilol maximal block. AID 651638;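 active = ratio percent of control, averaged over triplicates, above buffer control mean plus 5 SD, cut at about 64% in these data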;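 also: ratio is the fluorescence rise from min to max over baseline after thallium stimulus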
# KCNK3 uninduced – activity in cells without induced KCNK3 expression; shares compounds with KCNK3 block; non-induced KCNK3 parental cells, FluxOR thallium flux; hits give low values; thallium flux ratio (lower = more inhibition) at 10 µM; actives 40% (n = 2,400); AID 651747;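 active = thallium flux ratio, averaged over three wells, more than 5 SD below the buffer control mean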;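 also: host cells are CHO cells without KCNK3 induction; ratio is peak minus trough fluorescence over baseline then normalized to buffer controls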
# * hit, by the source's call; i = inactive; . = not tested or not shown.
SMILES,KCNQ1 block,KCNK3 block,KCNQ1 pot,Kir21 block,hERG rescue,KCNK9 block,KCNK3 confirm,KCNK3 uninduced
CCCCC1(Br)C(=O)N(c2ccccc2)N(c2ccccc2)C1=O,.,i,.,.,.,.,.,.
Cc1cc(C(=O)CSc2n[nH]c(-c3ccccc3F)n2)c(C)n1Cc1cccs1,i,-10*,i,-3.2,-12,i,92*,i
CC(=O)N1CCN(CC(=O)Nc2ccc3c(c2)CCC3)CC1,i,i,i,1.1,-5,i,.,.
CCOCCCNc1nc2c(C)cccn2c(=O)c1/C=C1\SC(=S)N(CC(C)C)C1=O,i,i,i,0.19,-12,i,.,.
C/C(=N\NC(=S)NC(C)C)c1ccccc1,i,i,i,2.1,-12,i,.,.
CC(C)c1ccccc1-n1c(SCC(=O)c2ccc3c(c2)NC(=O)CO3)nc2ccccc2c1=O,6*,-11*,i,0.07,-22,-7.4*,115*,0.15*
COc1ccc(CN(CCC(c2ccco2)C(C)C)C(C)=O)cc1OC (stereo not drawn),i,i,i,-0.99,-10,i,.,.
CCC(CC)=N/N=C/c1c(O)n(CC)c2cc(C3=NNC(=O)CC3)ccc12,i,i,i,-0.23,-5,i,.,.
O=C(C1CCCN(S(=O)(=O)c2cc(Cl)ccc2Cl)C1)N1CCCC1 (stereo not drawn),i,i,i,0.2,-13,i,.,.
COc1ccc(Cl)cc1NC(=O)CN(C)C(=O)Cc1ccc(-c2ccccc2)cc1,.,i,.,.,.,.,.,.
O=C(Nc1cccc(/C=C/c2ccccn2)c1)c1cc(Cl)ccn1,i,-9.4*,i,-0.77,-15,i,109*,i
O=S(=O)(Nc1ccccc1OC(F)F)c1ccc(S(=O)(=O)N2CCCC2)cc1,.,i,.,.,.,.,.,.
COc1ccc(OC)c(-c2csc(N(Cc3ccco3)C(=O)c3ccco3)n2)c1,i,-12*,i,-0.21,-7,-7.3*,102*,i
CCN1C=C(Cc2ccc(F)cc2)C2=C(C1)C(c1ccc(F)cc1)C(C#N)=C(N)O2 (stereo not drawn),i,-9.7*,i,-1.6,-12,i,110*,i
Cc1ccc(N/C(N)=N/c2nc(C)cc(C)n2)cc1,i,i,i,-0.02,-7,i,.,.
COc1ccc(-c2cc(C(=O)Nc3ccccc3N3CCOCC3)c3ccccc3n2)cc1OC,i,-8.7*,i,0.15,-19,i,95*,0.13*
N#Cc1nc(-c2ccco2)oc1N1CCN(c2cccc(Cl)c2)CC1,i,-9.6*,i,1.2,-10,i,111*,i
CCOP(=O)(OCC)c1nc(-c2ccc(Br)cc2)oc1N1CCCCC1,i,-10*,i,-2.2,-3,i,102*,i
CCOc1cc(NC(=O)C2CC2)c(OCC)cc1NC(=O)c1ccccc1OCC,i,-8.7*,i,1.1,-16,i,102*,i
CN1CCN(C2Cc3cc(Cl)ccc3Sc3cc(F)ccc32)CC1 (stereo not drawn),i,-10*,i,-3.2,-13,i,144*,i
Nc1ccc(Cl)c(-c2nc3ncccc3o2)c1,i,-11*,i,1.9,-4,i,88*,i
COC(=O)Cc1c[nH]c2cccc(OCC(O)CN(Cc3ccccc3)C(C)C)c12 (stereo not drawn),i,-8.9*,i,-1.2,-16,-7.9*,100*,i
CCC(C)c1c(NS(=O)(=O)c2ccc(C)cc2)o[nH]c1=O (stereo not drawn),.,i,.,.,.,.,.,.
Cc1ccc(NC(=S)N(CCCN2CCCC2)Cc2cccn2Cc2ccc(Cl)cc2)cc1C,i,i,i,-0.84,-16,i,.,.
CCOC(=O)C1CCN(C2=NC(=O)/C(=C/c3ccc(Cl)cc3)S2)CC1,i,i,i,0.02,-8,i,.,.
SMILES,KCNQ1 block,KCNK3 block,KCNQ1 pot,Kir21 block,hERG rescue,KCNK9 block,KCNK3 confirm,KCNK3 uninduced
N#CC1=C2SCN(c3ccccc3)CN2C(=O)CC1c1cccs1 (stereo not drawn),i,i,i,0.53,-5,i,.,.
O=C(Nc1ccccc1N1CCN(c2ccccc2)CC1)c1ccccc1F,i,-9.7*,i,-0.02,-2,i,125*,0.11*
O=C(CSc1nc2ccccc2c(=O)n1-c1ccccc1)N/N=C/C=C/c1ccccc1[N+](=O)[O-],i,-9.1*,i,-0.25,-16,i,100*,i
COc1cccc(C(=O)NCC(c2ccco2)N2CCOCC2)c1 (stereo not drawn),i,i,i,2.2,-8,i,.,.
N#C/C(=C\c1ccc(N2CCOCC2)o1)c1ccccc1,i,-9*,i,0.12,-16,i,144*,0.081*
CN(C)CCCN1C(=O)c2cccc3c(Br)ccc(c23)C1=O,i,i,i,-2.6,-24,i,.,.
CCN(c1ccccc1)S(=O)(=O)c1ccc(C(=O)N(CCCN(C)C)c2nc3c(C)cccc3s2)cc1,i,i,i,-2,-15,i,.,.
COc1ccc(C(=O)OCCOc2ccccc2C(C)=O)c(O)c1,i,-9.8*,i,0.41,-9,i,119*,0.14*
CC1Cc2ccccc2N1C(=O)COC(=O)/C=C/c1ccc(F)cc1 (stereo not drawn),.,i,.,.,.,.,.,.
Cc1nc(N2CCN(c3ccccn3)CC2)c2c(C)c(C(=O)N3CCN(c4cccc(Cl)c4)CC3)sc2n1,i,-9.4*,i,-0.01,-25,i,97*,i
CCOC(=O)C1CCN(S(=O)(=O)c2c(C)[nH]c(C)c2C(=O)N2CCCCC2)CC1,i,i,i,-0.88,-5,i,.,.
CCCn1ncc(CN2CCC(C(=O)Nc3cccc(-c4cccc(F)c4)c3)CC2)c1C,i,i,i,-3.4,-22,i,.,.
N#CCC(=O)Nc1ccc(C(=O)OCC(=O)N=c2sccn2Cc2ccccc2Cl)cc1,i,-11*,i,2.8,-16,i,92*,i
CCC(C)Sc1ccc([C@H]2N[C@@](C)(C(=O)OC)[C@H]3C(=O)N(C)C(=O)[C@@H]23)cc1 (stereo partly drawn),.,i,.,.,.,.,.,.

# Screens: PubChem, Johns Hopkins Ion Channel Center
